Compounds with a hit are over-represented: about 1.5% of the library has one in this group of screens.
S1P4 agonist = S1P4 receptor agonists, primary screen, cell-based. S1P4-expressing cell line, agonist reporter assay. hit rate 0.35% among 220,000. activation, % at 4.98 µM; in the data active = activation above about 11%
Target sequence (O95977 whole entry, looked up): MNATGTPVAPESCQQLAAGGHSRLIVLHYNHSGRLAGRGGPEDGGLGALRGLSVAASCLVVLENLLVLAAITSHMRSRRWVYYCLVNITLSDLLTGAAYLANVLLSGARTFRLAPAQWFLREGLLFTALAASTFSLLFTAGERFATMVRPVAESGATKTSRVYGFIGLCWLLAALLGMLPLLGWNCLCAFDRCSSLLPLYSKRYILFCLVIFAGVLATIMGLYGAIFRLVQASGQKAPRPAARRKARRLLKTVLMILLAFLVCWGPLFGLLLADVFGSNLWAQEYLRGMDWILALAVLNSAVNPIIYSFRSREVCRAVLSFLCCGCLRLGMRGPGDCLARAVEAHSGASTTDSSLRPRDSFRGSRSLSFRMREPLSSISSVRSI
zVAD death inh = inhibitors of zVAD-triggered necroptosis, primary screen, L929 cells; L929 zVAD necroptosis rescue, ATP luminescence, 24 h; with zVAD 60 µM; AID 1377, 2008; hit rate 0.38% among 220,000; viability rescue, % at 10 µM;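 active = activation, scaled between plate controls, above about 75%, limit read from the data; inactive = activation under that limit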
S1P4 antagonist = S1P4 receptor antagonists, primary screen, cell-based | hit rate 0.26% among 220,000 | Sphingosine 1-phosphate receptor 4 (Homo sapiens), O95977 | inhibition, % at 4.98 µM | AID 1510, 2009 | S1P4-expressing cells, antagonist mode, reporter read-out; in the data active = inhibition above about 29%
TbHK1 inh = Trypanosoma brucei hexokinase 1 inhibitors, primary screen, biochemical, G6PDH-coupled NADH absorbance, MLSCN library; hit rate 0.11% among 220,000; hexokinase 1 [Trypanosoma brucei]; inhibition, % at 10 µM; recombinant TbHK1, G6PDH-coupled NADH A340;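 active = inhibition of 50% or more in the single-dose primary screen; inactive = inhibition below 50%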
Dynein cargo inh = inhibitors of GR-EGFP nuclear translocation, primary screen, dynein cargo transport inhibitor project, imaging, high-content, 3617.4 mouse cells; z-score, hits read low; AID 1381, 2008; hit rate 0.47% among 220,000; test concentration mostly 20 µM; stimulated with dexamethasone, 1 µM; stronger effect = lower value;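 active = plate z-score of nuclear minus cytoplasmic receptor signal below a set negative limit, without overly bright fluorescence or cell loss, cut at about -3.5 in these data, passing the limit was not always enough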;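 note: z-score of nuclear minus cytoplasmic ring GR-EGFP intensity difference per well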
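Buffer or medium: tet-free, stripped-serum medium; reagent: dexamethasone at 1.0 µM final, 30 min; incubation: 48 h induction, 1 h compound, 30 min dex at 37 °C; measured by: formaldehyde fixation, Hoechst nuclear stain, 10x automated fluorescence imaging; read-out: nuclear-to-cytoplasmic GR-EGFP distribution per well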
TNF death inh = inhibitors of TNF-alpha triggered necroptosis, primary screen, cell-based, Jurkat FADD-/-, single concentration | Jurkat FADD-/- TNF necroptosis rescue, ATP luminescence, 24 h; 0 = TNF only, 100 = no-TNF cells | hit rate 0.068% among 220,000 | activation (protection from cell death), % at 10 µM;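 active = activation, meaning protection from cell death, of at least 50% relative to plate controls; inactive = activation below 50%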;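 note: necroptosis triggered by 40 ng/mL TNF-alpha added together with compound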
S1P4 ag conf = S1P4 receptor agonists, retest, confirmation, cell-based, high throughput; shares compounds with S1P4 agonist; S1P4 agonist cell-based reporter assay; activation, % at 4.98 µM; hit rate 7% among 740; AID 1523, 2009; in the data active = activation above about 12%
S1P1 agonist = S1P1 receptor agonists, human, counter-screen for S1P4 agonist project, cell-based. shares compounds with S1P4 agonist. S1P1 agonist cell-based assay, activation. activation, % at 4.98 µM. hit rate 4% among 740. AID 1563, 2009; in the data active = activation above about 21%
Large screens that a line does not name were inactive (follow-up assays come after a bar, where shown).

CCCC(C)NC(=O)COC(=O)c1cccc(NS(C)(=O)=O)c1 (configuration not stated)	none
O=c1[nH][nH]c2nc(C(F)(F)F)cc(C(F)(F)F)c12	S1P4 agonist 67.5 | S1P4 ag conf inactive | S1P1 agonist inactive
CC(C)NC(=O)C1CCN(C(=O)c2cc3sccc3n2Cc2ccc(F)cc2)CC1	S1P4 agonist 16 | S1P4 ag conf inactive | S1P1 agonist inactive
CCOC(=O)c1cnn2c1[nH]c(=O)c1ccccc12	S1P4 agonist 254.7 | S1P4 ag conf inactive | S1P1 agonist inactive
N#C/C(=C\c1ccc([N+](=O)[O-])o1)C(=O)Nc1ccc(F)cc1	none
O=C(N/N=C\c1ccccc1)c1ccccc1-n1cccc1	none
COCCCNC1=C(Cl)C(=O)c2ccccc2C1=O	none
CCN1CCN(Cc2ccc(NC(=O)c3cc(NC(=O)C(=O)c4c[nH]c5ccccc45)cc(OC)c3)cc2C(F)(F)F)CC1	none (no result: S1P4 agonist, S1P4 antagonist)
CCN(C(=O)c1cnc(OC)cc1C(F)(F)F)c1ccc(Cl)cc1Cl	none
CCOC(=O)c1cnc2c(OC)cccc2c1Nc1ccc2c(c1)OCCO2	none
CCOC(=O)c1c(-n2c(C)cc(C=O)c2C)sc2c1CCCC2	S1P4 agonist 16 | S1P4 ag conf 21 | S1P1 agonist inactive
COc1ccc2cc(OC)c(C(=O)N3CCOCC3)cc2c1	S1P4 agonist 14.4 | S1P4 ag conf inactive | S1P1 agonist inactive
CCc1oc(C(=O)O)cc1CN(CC)CC	none
Cc1cc(C)c(S(=O)(=O)NCCc2ccccc2)c(C)c1	S1P4 agonist 21 | S1P4 ag conf inactive | S1P1 agonist inactive
NS(=O)(=O)c1ccc(N/N=C/c2cn(-c3ccccc3)nc2-c2cccs2)c([N+](=O)[O-])c1	S1P4 agonist 38 | S1P4 ag conf inactive | S1P1 agonist inactive
CN(c1ccccc1)c1nc(N)c([N+](=O)[O-])c(N2CCOCC2)n1	none
Cc1[nH]c2ccccc2c1N=Nc1ccccc1C(=O)O	none
CC1=C(c2ccccc2)[N+](=O)C2(CCCC2)N1[O-]	none
O=C(CCSc1ccccc1)NCc1cccnc1	S1P4 agonist 11.2 | S1P4 ag conf inactive | S1P1 agonist inactive
COc1ccccc1N=c1oc2cc(O)ccc2cc1C(N)=O	S1P4 agonist 26.7 | S1P4 ag conf inactive | S1P1 agonist inactive
CC1CCCCN1C(=O)COc1ccccc1F (configuration not stated)	S1P4 agonist 13 | S1P4 ag conf inactive | S1P1 agonist inactive
CCOc1cc(C(N)=O)cc(Cl)c1OCc1ccccc1	S1P4 agonist 24.3 | S1P4 ag conf inactive | S1P1 agonist inactive
C/C(=N\NC(=O)C(C)n1nc(C)c([N+](=O)[O-])c1C)c1ccccc1O (configuration not stated)	S1P4 agonist 103 | S1P4 ag conf inactive | S1P1 agonist inactive
COc1ccc(Oc2nc(OC)cc(OC)n2)cc1	none
CCOC(=O)Cc1csc(NC(=O)CSc2nc(N)c3c(C)c(C)sc3n2)n1	S1P4 agonist 24.1 | S1P4 ag conf inactive | S1P1 agonist inactive
O=C(CN1C(=O)/C(=C/c2cccc(Br)c2)SC1=S)N1CCCC1	none
Cc1ccc(OCC(=O)N/N=C/c2ccc3c(c2)OCO3)cc1C	S1P4 agonist 12 | S1P4 ag conf inactive | S1P1 agonist inactive
Cc1ccc(Nc2c(-c3ccc(C)o3)nc3ncccn23)cc1	S1P4 agonist 11 | S1P4 ag conf inactive | S1P1 agonist inactive
O=S(=O)(c1ccc(N2CCC(c3ccc(Cl)cc3)=N2)cc1)N(CCO)CCO	S1P4 agonist 21.5 | S1P4 ag conf 21.1 | S1P1 agonist 68.8
COC(=O)CC(NC(=O)c1cccs1)c1ccc(OC)c(OC)c1 (configuration not stated)	none
CN(C)CCCNS(=O)(=O)c1ccc(N2CCC(c3ccc(Cl)cc3)=N2)cc1	S1P4 agonist 96.0 | S1P4 ag conf 58.6 | S1P1 agonist 153.3
Cc1ccc(C2Nc3ccccc3-c3nc4ccccc4n32)o1 (configuration not stated)	S1P4 agonist 11.6 | S1P4 ag conf inactive | S1P1 agonist inactive
Cc1ccc(N=Cc2nc(-c3ccc(C)cc3)oc2O)cc1	S1P4 agonist 15.0 | S1P4 ag conf inactive | S1P1 agonist inactive
O=C1NC(c2ccco2)Nc2sc3c(c21)CCN(Cc1ccccc1)C3 (configuration not stated)	S1P4 agonist 15 | S1P4 ag conf inactive | S1P1 agonist inactive
O=C(Cn1cnc([N+](=O)[O-])n1)NCc1ccccc1	none
Cc1c(C(=O)OCC(=O)Nc2ccc(C(N)=O)cc2)cccc1[N+](=O)[O-]	none
COc1ccc(/C=N/NC(=O)c2ccc(N)cc2)cc1Cn1cc([N+](=O)[O-])cn1	none
COc1cccc(N=c2oc3cc(O)ccc3cc2C(=O)NCC2CCCO2)c1 (configuration not stated)	S1P4 agonist 16.9 | S1P4 ag conf inactive | S1P1 agonist inactive
O=C(O)c1ccc(N/N=C/c2ccc(-c3ccccc3Cl)o2)cc1	S1P4 agonist 11 | S1P4 ag conf inactive | S1P1 agonist inactive
COCCCNC(=O)c1ccc(Cn2c(=O)[nH]c3ccccc3c2=O)cc1	S1P4 agonist 11.5 (no result: zVAD death inh) | S1P4 ag conf inactive | S1P1 agonist inactive
Cc1cc(C)nc(/N=C(\N)Nc2cccc([N+](=O)[O-])c2)n1	S1P4 agonist 11.6 | S1P4 ag conf inactive | S1P1 agonist inactive
CC1CCCCN1C(=O)Cc1ccc(Cl)cc1 (configuration not stated)	none
Cc1cc(C)n2ncc(C(=O)O)c2n1	none
COc1ccc(CCNC2CC(=O)N(CCc3ccc(OC)c(OC)c3)C2=O)cc1OC (configuration not stated)	none
CC(=O)c1sc2nc(-c3cccs3)ccc2c1N	none
CCc1nnc(NC(=O)c2ccc(S(=O)(=O)N3CCc4ccccc4C3)cc2)s1	none
COc1ccc(OC)c(S(=O)(=O)NC(N)=NCCc2ccccc2OC)c1	S1P4 agonist 23 | S1P4 ag conf inactive | S1P1 agonist inactive

Bioassay records: PubChem, several laboratories
